Assay outcomes from PubChem.
TRPC4 act: opens the mouse TRPC4 cation channel | AID 2237 | B-score at 10 µM | 310,000 tested, 0.49% active | HEK293 TRPC4beta/mu-opioid, Fluo4 calcium fluorescence; active compounds read high | Q9QUQ5;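 active = B-score above 5 SD of library B-scores, and initial fluorescence ratio not above library mean plus 5 SD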;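 also: positive B-score marks a calcium rise read as TRPC4 activation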
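Material: TRPC4beta and mu-opioid receptor HEK293 stable cells | Incubation: 45 min room-temperature Fluo4 loading, 110 s read | Detection: Kinetic Fluo4 calcium fluorescence | Measure: Integrated baseline-normalised fluorescence ratio, converted to per-well B score | Benchmarks: Low control buffer alone, high control maximal DAMGO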
TRPC4 inh: blocks the mouse TRPC4 cation channel; Q9QUQ5; HEK293 TRPC4beta/mu-opioid, DAMGO-evoked Fluo4 calcium flux; active compounds read low; B-score at 10 µM; 300,000 tested, 0.39% active;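 active = B-score over 3 SD under the library average, no early fluorescence shift, positive overall ratio signal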
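Material: HEK293 cells with stable TRPC4beta plus mu-opioid receptor expression / Probe or stimulus: DAMGO in two steps, submaximal then maximal / Compound: single concentration per test compound / Technique: kinetic Fluo4 fluorescence imaging of calcium influx / Read-out: per-well B score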
TRPC6 activator: activators of mouse TRPC6 channel | Q61143 | HEK293-TRPC6 membrane potential dye fluorescence; active compounds read high | B-score at 10 µM | 310,000 tested, 0.13% active;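 active = B-score of the integrated fluorescence ratio above library mean plus 3 SD, and starting fluorescence ratio within library mean plus 5 SD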;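 also: higher score means more depolarization so channel activation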
TRPC4 potent: allosterically enhances the mouse TRPC4 cation channel; Q9QUQ5; HEK293 TRPC4beta/mu-opioid, DAMGO EC20, Fluo-4 Ca2+ flux; active compounds read high; B-score at 10 µM; 310,000 tested, 0.42% active; AID 2227;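 active = B-score of calcium response area above 5 SD of library B-scores, with initial fluorescence ratio within 5 SD of library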;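 also: B-score of integrated fluorescence ratio over time as area under calcium response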
TRPC6 inh: mouse TRPC6 channel inhibition. Q61143. HEK293-TRPC6, membrane potential dye, ACh-evoked depolarization; active compounds read low. B-score at 10 µM. 310,000 tested, 1.1% active. AID 2553;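 active = B-score under library mean minus 3 SD, initial fluorescence not abnormally high, positive integrated signal ratio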;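 also: B-score derived from integrated fluorescence ratio over the kinetic read; more negative B-score means stronger inhibition of depolarization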
TRPC4 sel inh 2: second check of whether TRPC6 inhibitors also affect mouse TRPC4; shares compounds with TRPC6 inh; HEK293 TRPC4/MOR, membrane potential dye fluorescence; channel activated by saturating DAMGO dose; inhibition, % at 10 µM; 920 tested, 42% active; AID 2776;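 active = compounds whose fluorescence signal differed from control wells by over 3 SD, either direction, in both duplicate plates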
TRPC4 spec: tests whether TRPC6 inhibitors also affect mouse TRPC4; shares compounds with TRPC6 inh; HEK293 TRPC4/mu-opioid, membrane potential fluorescence; activity change, negative = inhibition, % at 10 µM; 920 tested, 61% active;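 active = rise or fall in signal beyond 3 SD of buffer-only wells in both replicate plates, either sign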;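 also: integrated kinetic ratio of fluorescence range over baseline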
HEK293 MPD ctr 2-1: second check of TRPC6 inhibitor effects in parental HEK293 cells. shares compounds with TRPC6 inh. parental HEK293 membrane potential dye fluorescence; maximal acetylcholine challenge after compound addition. signal change vs control, % at 10 µM. 920 tested, 31% active;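 active = membrane potential signal moving either way by over 3 SD of the maximum-effect control, in both duplicate plates, meaning non-specific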
HEK293 MPD ctr-1: checks TRPC6 inhibitor effects in parental HEK293 cells | parental HEK293 membrane potential dye fluorescence | membrane potential signal change, % at 10 µM | AID 2780 | 920 tested, 60% active | shares compounds with TRPC6 inh;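 active = membrane potential signal shifting up or down by more than 3 SD of buffer-only wells, on both duplicate plates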
HEK293 MPD ctr-2: counter-screen for TRPC6 modulators: effect in parental HEK293 cells | 2,400 tested, 51% active | shares compounds with TRPC6 inh | membrane potential dye fluorescence | membrane potential signal change, % at 10 µM;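 active = membrane potential signal moves up or down beyond 5 SD from buffer-only wells, on both duplicate plates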
HEK293 MPD ctr 2-2: second counter-screen for TRPC6 modulators: effect in parental HEK293 cells | AID 488926 | 2,400 tested, 14% active | membrane potential dye fluorescence; after compound, maximal acetylcholine stimulation | shares compounds with TRPC6 inh | inhibition, % at 10 µM;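 active = membrane potential signal drops by more than 5 SD from the mean control signal, in both duplicate plates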;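 also: plate controls were acetylcholine ECmax control wells for no effect and buffer only wells for full effect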
TRPC4 ctr mod: selectivity of TRPC6 modulators against mouse TRPC4; shares compounds with TRPC6 inh; HEK293 TRPC4/mu-opioid, membrane potential fluorescence; percent change from control (negative = decrease, positive = increase), % at 10 µM; 2,400 tested, 69% active; AID 488927;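 active = membrane potential signal moved up or down beyond 5 SD of buffer control wells, in both duplicate plates, actives on both sides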;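 also: plate controls were assay buffer wells for no effect and DAMGO maximal-effect wells for full effect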
TRPC4/MOR inh 2: second selectivity test of TRPC6 modulators against mouse TRPC4. 2,400 tested, 55% active. inhibition, % at 10 µM. AID 488928. shares compounds with TRPC6 inh. HEK293 TRPC4/mu-opioid, membrane potential dye fluorescence; stimulated with maximal-effect DAMGO;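 active = drop in membrane potential signal beyond 5 SD of the control wells in both duplicate plates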;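 also: TRPC4 counter screen for TRPC6 hits run under conditions tuned for TRPC6 not TRPC4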
TRPC6 inh conf: confirmation of mouse TRPC6 inhibitors; 3,300 tested, 43% active; HEK293-TRPC6, membrane potential dye, ACh-evoked depolarization; inhibition, % at 10 µM; shares compounds with TRPC6 inh;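 active = fluorescence ratio falls more than 5 SD below the full-stimulation control mean, in both duplicate runs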;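 also: integrated fluorescence ratio of peak minus minimum over baseline after agonist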
TRPC6 act conf: confirmation of mouse TRPC6 activators; shares compounds with TRPC6 inh; HEK293-TRPC6 membrane potential dye fluorescence, FDSS; activation, % at 10 µM; 2,800 tested, 11% active;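 active = ratio signal rise beyond 5 SD above unstimulated control wells' mean, seen in both duplicate runs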;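 also: plate controls were buffer EC0 wells for no effect and acetylcholine ECmax response for full effect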
* hit, by the source's call. The list is not random: actives were taken first. Their share in the collection is about 2.3%.

What do the screens show for `N#Cc1nc(-c2cccc3ccccc23)oc1NCCN1CCCCC1`?
TRPC4 act: inactive; TRPC4 inh: inactive; TRPC6 activator: inactive; TRPC4 potent: inactive; TRPC6 inh: -7.6*; TRPC4 sel inh 2: inactive; TRPC4 spec: inactive; HEK293 MPD ctr 2-1: inactive; HEK293 MPD ctr-1: inactive; TRPC6 inh conf: inactive; TRPC6 act conf: inactive

What do the screens show for `CCN1CCN(c2cc(C)c3cc(NC(=O)c4cccs4)ccc3n2)CC1`?
TRPC4 act: inactive; TRPC4 inh: inactive; TRPC6 activator: inactive; TRPC4 potent: inactive; TRPC6 inh: -5.3*; HEK293 MPD ctr-2: inactive; HEK293 MPD ctr 2-2: inactive; TRPC4 ctr mod: inactive; TRPC4/MOR inh 2: inactive; TRPC6 inh conf: inactive; TRPC6 act conf: inactive

How did O=S(=O)(Nc1nc2ccccc2nc1Nc1ccc(N2CCOCC2)cc1)c1cc(Cl)ccc1Cl do in these assays?
TRPC4 act: inactive; TRPC4 inh: inactive; TRPC6 activator: inactive; TRPC4 potent: inactive; TRPC6 inh: -6.7*; TRPC4 sel inh 2: 78%*; TRPC4 spec: -10%*; HEK293 MPD ctr 2-1: inactive; HEK293 MPD ctr-1: -241%*; TRPC6 inh conf: inactive; TRPC6 act conf: inactive

What do the screens show for `O=C(O)C1=C[C@H](c2ccc3c(c2)OCO3)C[C@H](OCc2ccc(CO)cc2)O1`?
TRPC4 act: inactive; TRPC4 inh: inactive; TRPC6 activator: inactive; TRPC4 potent: inactive; TRPC6 inh: inactive

How did C(#Cc1ccccc1)C[N+]1(CC#Cc2ccccc2)CCCCC1 do in these assays?
TRPC4 act: inactive; TRPC4 inh: inactive; TRPC6 activator: inactive; TRPC4 potent: inactive; TRPC6 inh: -9.1*; TRPC4 sel inh 2: inactive; TRPC4 spec: -0.2%*; HEK293 MPD ctr 2-1: inactive; HEK293 MPD ctr-1: 0.7%*; TRPC6 inh conf: 66%*; TRPC6 act conf: inactive

How did CCC1=Nc2cc(C(=O)N3CCCCC3)ccc2Sc2ccc(C)cc21 do in these assays?
TRPC4 act: inactive; TRPC4 inh: inactive; TRPC6 activator: inactive; TRPC4 potent: inactive; TRPC6 inh: inactive

How did O=C1N=c2ccccc2=C1c1sc(=S)n(NC(=O)c2ccccc2)c1O do in these assays?
TRPC4 act: inactive; TRPC4 inh: inactive; TRPC6 activator: inactive; TRPC4 potent: inactive; TRPC6 inh: inactive
